Assay results: article PMC2802833 (Journal of Alzheimer's disease : JAD, 2009)
Strand notation (5' to 3'): a small letter for the sugar, then the base; units joined by * are phosphorothioate-linked, units joined directly phosphodiester-linked; [ ] holds rarer units or linkages, { } end groups; capitals alone tell only the bases. d = 2'-deoxy (DNA)

Key:
[1] = tested on: primary mouse BMEC monolayers; experiment: Transport; assay type: cell-based; conditions: 1 μg/mL unlabeled Aβ42 added to abluminal chamber; n = 13-15/group
Summary of the method: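 Primary mouse brain endothelial cells were isolated by enzyme digestion and Percoll gradient. They were seeded at 4 × 10^4 cells/insert on fibronectin/collagen IV-coated 0.33 cm2, 0.4 μm polyester Transwells and grown to confluence (~3 days) in DMEM/F-12 with 20% plasma-derived serum, bFGF and 500 nM hydrocortisone. Assays ran in HEPES buffer pH 7.4 with 1% BSA. Radio-iodinated Aβ42 (1 × 10^6 cpm/mL) was placed in the loading chamber, with or without unlabelled Aβ42 (1 μg/mL). TCA-precipitable counts were used to give clearance and membrane-corrected permeability (cm/min).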

[2] = Saturability of brain uptake for cocktail ODNs; assay type: in vivo; conditions: 10 μg/mouse unlabeled PS-ODN i.v., brain/serum ratio at 30 min; n = 8-9/group
Summary of the method: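 Labelled 19mer or 23mer (5 × 10^5 cpm/200 μl lactated Ringer's–1% BSA) was given i.v. with or without 10 μg/mouse of the corresponding unlabelled phosphorothioate oligonucleotide. Brain and serum were collected 30 min after injection. Results were expressed as brain/serum ratios.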

[3] = In vivo brain-to-blood efflux rate of i.c.v. P-Olg; design: species or system mouse; conditions: after i.c.v. injection, 5 × 10^3 cpm/μl, 2-20 min; n = 2-3 mice/time point
Summary of the method: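 Oligonucleotide was kinase-labelled, ethanol-precipitated, stored at −70°C and used within 48 h. After i.c.v. injection into anaesthetised mice, animals were decapitated at 2, 5, 10 or 20 min and brain radioactivity counted. The t = 0 level came from urethane-overdosed mice. Log % injected dose was plotted against time, and the slope (efflux rate) was obtained by linear regression. n = 2–3 mice/time point.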

LRP-1 [4] = experiment: Immunohistochemistry of LRP-1 in isolated mouse brain microvessels; assay type: cell-based; conditions: isolated MBMs, 10 μg/mL, 24 h; buffer = 100%; n = 5-6 slides/group
Summary of the method: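 Cerebral cortices from 10–12 adult male CD-1 mice, meninges removed, were homogenised in cold HEPES/dextran stock buffer. Microvessels were isolated by nylon-mesh filtration and dextran centrifugation, then kept in incubation buffer pH 7.4. They were exposed to buffer, random antisense or antisense cocktail (10 μg/mL) for 24 h. Vessels were heat-fixed, fixed in 3.7% formaldehyde and Triton-permeabilised, then stained overnight at 4°C with anti-LRP-1 antibody (10 μg/mL). Mean fluorescence was measured from 5–6 […]/group.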

LRP-1 [5] = biological target: LRP-1 (Mus musculus, UniProt Q91ZX7); experiment: Inhibition by RAP of brain-to-blood efflux of i.c.v. I-Aβ42; assay type: in vivo; conditions: n = 9/group
Sequence of LRP-1 (Mus musculus, UniProt Q91ZX7) (Q91ZX7 20-4545): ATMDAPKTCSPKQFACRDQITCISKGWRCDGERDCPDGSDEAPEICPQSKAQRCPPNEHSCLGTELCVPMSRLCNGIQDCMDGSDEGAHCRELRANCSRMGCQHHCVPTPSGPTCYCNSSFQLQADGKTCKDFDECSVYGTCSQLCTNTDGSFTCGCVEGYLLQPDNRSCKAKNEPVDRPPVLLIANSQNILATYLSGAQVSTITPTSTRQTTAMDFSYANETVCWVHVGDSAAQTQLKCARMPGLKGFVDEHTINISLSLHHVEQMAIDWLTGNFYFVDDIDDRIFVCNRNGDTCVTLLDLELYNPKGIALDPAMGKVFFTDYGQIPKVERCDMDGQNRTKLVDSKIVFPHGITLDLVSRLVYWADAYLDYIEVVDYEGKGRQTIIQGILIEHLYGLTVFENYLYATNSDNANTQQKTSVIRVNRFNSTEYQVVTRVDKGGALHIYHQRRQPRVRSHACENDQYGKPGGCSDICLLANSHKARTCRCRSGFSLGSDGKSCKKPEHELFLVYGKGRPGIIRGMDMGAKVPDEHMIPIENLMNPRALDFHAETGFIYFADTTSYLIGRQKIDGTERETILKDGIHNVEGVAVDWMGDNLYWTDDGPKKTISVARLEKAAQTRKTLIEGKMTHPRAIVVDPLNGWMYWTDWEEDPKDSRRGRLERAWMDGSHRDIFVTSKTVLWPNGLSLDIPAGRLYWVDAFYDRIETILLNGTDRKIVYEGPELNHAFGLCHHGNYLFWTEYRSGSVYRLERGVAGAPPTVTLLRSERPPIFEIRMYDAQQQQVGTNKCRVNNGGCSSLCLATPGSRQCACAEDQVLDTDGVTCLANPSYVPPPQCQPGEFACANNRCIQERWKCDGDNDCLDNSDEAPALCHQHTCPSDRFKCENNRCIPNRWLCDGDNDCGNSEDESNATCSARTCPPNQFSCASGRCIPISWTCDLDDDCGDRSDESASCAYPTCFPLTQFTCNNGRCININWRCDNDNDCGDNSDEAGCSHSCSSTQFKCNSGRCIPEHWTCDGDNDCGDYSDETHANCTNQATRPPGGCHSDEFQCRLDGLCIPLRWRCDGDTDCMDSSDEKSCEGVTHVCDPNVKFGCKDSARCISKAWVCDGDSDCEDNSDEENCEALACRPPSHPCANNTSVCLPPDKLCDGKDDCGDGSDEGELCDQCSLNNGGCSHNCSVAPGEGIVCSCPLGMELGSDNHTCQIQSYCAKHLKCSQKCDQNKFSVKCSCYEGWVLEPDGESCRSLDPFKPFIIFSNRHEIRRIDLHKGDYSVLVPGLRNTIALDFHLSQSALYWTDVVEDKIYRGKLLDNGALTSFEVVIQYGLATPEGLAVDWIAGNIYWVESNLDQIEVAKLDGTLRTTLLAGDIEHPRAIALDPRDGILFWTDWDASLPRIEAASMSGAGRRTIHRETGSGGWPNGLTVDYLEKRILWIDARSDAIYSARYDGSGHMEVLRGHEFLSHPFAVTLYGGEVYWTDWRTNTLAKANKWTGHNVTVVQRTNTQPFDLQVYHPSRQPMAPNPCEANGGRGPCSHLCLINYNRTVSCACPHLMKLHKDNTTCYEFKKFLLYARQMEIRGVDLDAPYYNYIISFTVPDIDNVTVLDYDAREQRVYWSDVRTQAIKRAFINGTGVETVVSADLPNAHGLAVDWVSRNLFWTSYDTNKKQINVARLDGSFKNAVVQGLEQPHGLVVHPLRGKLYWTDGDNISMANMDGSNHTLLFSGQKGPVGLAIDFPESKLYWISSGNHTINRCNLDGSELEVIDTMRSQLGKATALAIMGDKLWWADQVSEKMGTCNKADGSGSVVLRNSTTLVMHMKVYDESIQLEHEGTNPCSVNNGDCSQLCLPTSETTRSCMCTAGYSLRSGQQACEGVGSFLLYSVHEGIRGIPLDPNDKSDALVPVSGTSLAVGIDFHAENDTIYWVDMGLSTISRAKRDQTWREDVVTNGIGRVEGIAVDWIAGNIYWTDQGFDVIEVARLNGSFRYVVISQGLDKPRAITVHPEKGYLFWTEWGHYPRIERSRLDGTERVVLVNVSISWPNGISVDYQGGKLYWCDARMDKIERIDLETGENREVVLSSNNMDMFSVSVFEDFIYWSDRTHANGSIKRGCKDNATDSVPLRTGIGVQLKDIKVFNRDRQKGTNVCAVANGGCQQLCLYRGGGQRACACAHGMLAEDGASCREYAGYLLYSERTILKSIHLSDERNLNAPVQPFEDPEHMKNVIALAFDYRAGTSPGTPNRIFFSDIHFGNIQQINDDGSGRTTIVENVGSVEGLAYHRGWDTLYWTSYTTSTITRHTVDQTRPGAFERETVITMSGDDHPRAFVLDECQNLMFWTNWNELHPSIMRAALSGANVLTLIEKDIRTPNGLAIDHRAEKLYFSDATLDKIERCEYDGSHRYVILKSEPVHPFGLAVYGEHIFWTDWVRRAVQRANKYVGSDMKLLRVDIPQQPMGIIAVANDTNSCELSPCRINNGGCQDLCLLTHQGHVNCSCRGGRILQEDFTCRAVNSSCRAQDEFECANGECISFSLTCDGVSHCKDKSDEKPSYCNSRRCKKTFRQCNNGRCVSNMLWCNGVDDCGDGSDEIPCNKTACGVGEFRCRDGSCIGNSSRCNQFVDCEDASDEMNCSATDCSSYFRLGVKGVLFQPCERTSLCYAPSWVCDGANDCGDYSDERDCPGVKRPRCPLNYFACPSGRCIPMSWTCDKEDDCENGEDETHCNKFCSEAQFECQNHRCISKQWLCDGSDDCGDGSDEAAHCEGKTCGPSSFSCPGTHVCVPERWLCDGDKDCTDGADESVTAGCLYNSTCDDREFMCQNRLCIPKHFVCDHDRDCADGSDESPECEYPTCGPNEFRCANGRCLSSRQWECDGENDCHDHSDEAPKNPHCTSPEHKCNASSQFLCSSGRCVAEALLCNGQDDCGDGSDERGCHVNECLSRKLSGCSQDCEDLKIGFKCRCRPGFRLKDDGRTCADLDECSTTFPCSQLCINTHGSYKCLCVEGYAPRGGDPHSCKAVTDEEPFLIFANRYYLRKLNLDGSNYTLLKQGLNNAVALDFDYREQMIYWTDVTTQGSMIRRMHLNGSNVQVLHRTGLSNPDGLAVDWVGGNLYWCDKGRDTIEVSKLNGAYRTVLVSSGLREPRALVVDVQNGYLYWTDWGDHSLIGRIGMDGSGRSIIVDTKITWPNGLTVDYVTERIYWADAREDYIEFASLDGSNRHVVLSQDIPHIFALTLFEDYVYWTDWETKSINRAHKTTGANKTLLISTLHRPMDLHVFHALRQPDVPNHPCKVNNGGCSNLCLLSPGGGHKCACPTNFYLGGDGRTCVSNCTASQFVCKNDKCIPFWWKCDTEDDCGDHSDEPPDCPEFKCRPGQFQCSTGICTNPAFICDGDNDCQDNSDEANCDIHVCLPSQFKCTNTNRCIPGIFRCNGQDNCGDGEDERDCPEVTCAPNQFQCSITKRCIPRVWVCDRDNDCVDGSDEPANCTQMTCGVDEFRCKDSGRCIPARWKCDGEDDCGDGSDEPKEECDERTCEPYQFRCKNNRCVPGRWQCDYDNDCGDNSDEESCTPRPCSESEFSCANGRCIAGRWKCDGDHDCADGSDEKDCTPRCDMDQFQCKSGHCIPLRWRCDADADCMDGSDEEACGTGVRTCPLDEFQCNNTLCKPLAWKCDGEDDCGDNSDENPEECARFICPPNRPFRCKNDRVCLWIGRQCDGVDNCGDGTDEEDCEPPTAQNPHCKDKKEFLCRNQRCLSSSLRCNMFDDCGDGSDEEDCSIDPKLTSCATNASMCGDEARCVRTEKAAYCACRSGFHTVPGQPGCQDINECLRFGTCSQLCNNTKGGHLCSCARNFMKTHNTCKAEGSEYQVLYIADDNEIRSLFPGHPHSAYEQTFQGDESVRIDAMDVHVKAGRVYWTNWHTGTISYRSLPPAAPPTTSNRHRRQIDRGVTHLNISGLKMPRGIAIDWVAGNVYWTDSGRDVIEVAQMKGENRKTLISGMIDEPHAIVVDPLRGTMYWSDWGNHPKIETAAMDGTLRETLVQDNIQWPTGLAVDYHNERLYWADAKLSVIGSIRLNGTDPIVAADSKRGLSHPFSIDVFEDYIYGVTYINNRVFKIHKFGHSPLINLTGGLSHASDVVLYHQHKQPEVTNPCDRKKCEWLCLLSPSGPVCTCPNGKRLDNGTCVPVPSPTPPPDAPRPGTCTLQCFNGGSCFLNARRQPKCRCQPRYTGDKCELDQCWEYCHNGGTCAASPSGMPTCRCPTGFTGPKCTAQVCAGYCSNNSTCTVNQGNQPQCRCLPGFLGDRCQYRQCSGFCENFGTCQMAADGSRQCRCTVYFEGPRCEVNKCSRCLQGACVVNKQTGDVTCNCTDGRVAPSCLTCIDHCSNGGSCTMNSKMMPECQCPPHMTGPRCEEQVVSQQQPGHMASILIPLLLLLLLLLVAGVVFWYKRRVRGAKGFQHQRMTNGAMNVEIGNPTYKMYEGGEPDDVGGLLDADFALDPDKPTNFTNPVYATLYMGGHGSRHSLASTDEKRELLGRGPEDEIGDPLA

| Substance | brain uptake on co-administration of unlabeled PS-ODN (saturability) [2] | half-time clearance from brain [3] [min] | further results |
| --- | --- | --- | --- |
| Aβ42: 42 amino acid murine Aβ (Bachem), unlabeled, used as competitor of I-Aβ42 transport |  |  | abluminal-to-luminal transport of I-Aβ42 (saturability) [1]: significantly (p < 0.01) inhibited |
| P-19mer: 19mer (Anti-LRP1) phosphorothioate ODN 5′-(_P=S)TGATTTGGTCTCTGCAGGC-3′, directed at an LRP-1 coding region (nt 559–541) (antisense dT*dG*dA*dT*dT*dT*dG*dG*dT*dC*dT*dC*dT*dG*dC*dA*dG*dG*dC) | not significantly decreased | 231.5 |  |
| P-23mer: 23mer (Anti-LRP1) phosphorothioate ODN 5′-(_P=S)GTGTGGGCCGATGCAAACAGCAG-3′, designed to bind the translation start site (nt 442–418) (antisense dG*dT*dG*dT*dG*dG*dG*dC*dC*dG*dA*dT*dG*dC*dA*dA*dA*dC*dA*dG*dC*dA*dG) | significantly decreased | 47.8 |  |
| random antisense: 21mer (Random) control PS-ODN 5′-(_P=S)GAGAAGGTTGTGTGATCTTCA, no sequence homology with any mouse genes (antisense dG*dA*dG*dA*dA*dG*dG*dT*dT*dG*dT*dG*dT*dG*dA*dT*dC*dT*dT*dC*dA) |  |  | mean fluorescent intensity (LRP-1 immunofluorescence) (LRP-1 [4]): 111.14% |
| receptor-associated protein [RAP] |  |  | brain-to-blood efflux of i.c.v. administered I-Aβ42 (LRP-1 [5]): inhibits |
